In ChEMBL document CHEMBL2331120, “Evidence for the analgesic activity of resveratrol in acute models of nociception in mice” (2013):
Activity calls are given as the source filed them.

Legend:
Mus musculus [1] = assay: Antinociceptive activity in Swiss mouse assessed as inhibition of capsaicin-induced spontaneous nociception at 100 mg/kg, po; assay type: functional
Method in brief: (§1)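 Swiss mice (30 to 35 g) acclimatized in observation chambers, then dosed orally 30 min before intraplantar capsaicin (1.6 μg in 20 μL, right hindpaw). Time spent licking the injected paw scored over 5 min. Saline controls on the same schedule. n = 8 per group. Percent inhibition taken as the mean of individual experiments.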

Mus musculus [2] = assay: Antinociceptive activity in Swiss mouse assessed as inhibition of capsaicin-induced biting behavior at 300 ug/site, administered intrathecally; assay type: functional, organism-based
Method in brief: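 Swiss mice, 30 to 35 g. Given 300 μg/site it, in 5 μL, co-injected with capsaicin (6.4 μg in 5 μL) into the subdural space at L5−L6. Biting is scored as single head movements directed at the flanks or hind limbs that contact the snout. Controls got saline. Eight animals per group.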

Mus musculus [3] = assay: Antinociceptive activity in Swiss mouse assessed as inhibition of capsaicin-induced spontaneous nociception at 300 ug/site, icv; assay type: functional
Method in brief: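 Intracerebroventricular injection (300 μg/site in 5 μL) 10 min before capsaicin (1.6 μg in 20 μL) into the right hindpaw plantar surface of Swiss mice. Paw-licking time (s) measured over 5 min against saline controls. n = 8. Inhibition calculated as the mean of per-experiment values.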

Mus musculus [4] = assay: Antinociceptive activity in Swiss mouse assessed as inhibition of capsaicin-induced spontaneous nociception at 300 ug/site, administered as intrathecally; assay type: functional
Method in brief: (§2)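 Mice given intrathecal dose in 5 μL 10 min before intraplantar capsaicin (1.6 μg/paw, 20 μL). Time spent licking the paw recorded for 5 min. Saline-treated controls. Eight animals per group. Percent inhibition averaged across individual experiments.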

Mus musculus [5] = assay: Antinociceptive activity in Swiss mouse assessed as inhibition of capsaicin-induced spontaneous nociception at 200 ug/site, administered as intraplantarly; assay type: functional, organism-based
Method in brief: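 Given 200 μg/paw intraplantar, co-injected with capsaicin (1.6 μg in 20 μL) into the right hindpaw of Swiss mice. Time spent licking the injected paw recorded over 5 min. Saline controls. Eight animals per group.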

Mus musculus [6] = assay: Antinociceptive activity in Swiss mouse assessed as inhibition of capsaicin-induced spontaneous nociception at 150 ug/site, administered as intrathecally; assay type: functional; method in brief: as §2
Mus musculus [7] = assay: Antinociceptive activity in Swiss mouse assessed as inhibition of glutamate-induced biting behavior at 300 ug/site, administered intrathecally; assay type: functional
Method in brief: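 Glutamate (30 μg in 5 μL) injected intrathecally into the subdural space at L5–L6, co-injected with compound (300 μg in 5 μL, it). Biting was scored, defined as a head movement toward the flanks or hind limbs ending in snout contact. Saline controls. Eight mice per group.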

Mus musculus [8] = assay: Antinociceptive activity in Swiss mouse assessed as inhibition of glutamate-induced spontaneous nociception at 100 mg/kg, po; assay type: functional
Method in brief: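 Oral pretreatment 30 min before intraplantar glutamate (10 μmol/paw, 20 μL) into the right hindpaw. Mice observed individually for 15 min for time spent licking the injected paw. Saline controls. Eight animals per group. Percent inhibition taken as the mean of individual experiments.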

Mus musculus [9] = assay: Antinociceptive activity in Swiss mouse assessed as inhibition of glutamate-induced increase of COX2 expression in spinal cord and cortex brain section at 100 mg/kg, po
Mus musculus [10] = assay: Antinociceptive activity in Swiss mouse assessed as inhibition of glutamate-induced spontaneous nociception at 300 ug/site, icv; assay type: functional, organism-based
Method in brief: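 Dosed icv at 300 μg/site in 5 μL, 10 min before glutamate (10 μmol/paw, ipl). Licking of the injected paw timed for 15 min in Swiss mice, against saline controls. Eight animals per group.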

Mus musculus [11] = assay: Antinociceptive activity in Swiss mouse assessed as inhibition of capsaicin-induced spontaneous nociception at 50 mg/kg, po; assay type: functional; method in brief: as §1
Mus musculus [12] = assay: Antinociceptive activity in Swiss mouse assessed as inhibition of capsaicin-induced increase of c-Fos expression in brain cortex at 100 mg/kg, po by immunohistochemistry analysis; assay type: functional, organism-based; set-up: dose 100 mg/kg
Method in brief: (§3)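 Swiss mice, 30 to 35 g, dosed 100 mg/kg po 30 min before ipl capsaicin (1.6 μg in 20 μL per paw). Spinal cord and brain taken 60 min later and fixed in buffered formalin. Sections stained with rabbit anti-c-Fos or anti-COX-2 (1:1000) overnight at room temperature, then biotinylated secondary, ABC and nickel-enhanced DAB. Read-out is positive area per field. Four animals per group.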

Mus musculus [13] = assay: Antinociceptive activity in Swiss mouse assessed as inhibition of capsaicin-induced increase of COX2 expression in brain cortex at 100 mg/kg, po by Western blotting; assay type: functional, organism-based; set-up: dose 100 mg/kg
Method in brief: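 Mice dosed 100 mg/kg po or given saline, then capsaicin 1.6 μg/paw ipl. Cortex homogenized in hypotonic HEPES buffer with protease inhibitors plus Nonidet P-40. 20 μg protein run on 10% SDS-PAGE. Blot probed 12 h with anti-COX-2 (1:250), then HRP secondary. Bands by chemiluminescence and densitometry, normalized to β-actin. Four animals per group.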

Mus musculus [14] = assay: Antinociceptive activity in Swiss mouse assessed as inhibition of capsaicin-induced increase of c-Fos expression in L3-L6 spinal segments at 100 mg/kg, po by immunohistochemistry analysis; assay type: functional, organism-based; set-up: dose 100 mg/kg; method in brief: as §3
Mus musculus [15] = assay: Antinociceptive activity in Swiss mouse assessed as inhibition of capsaicin-induced increase of COX2 expression in L3-L6 spinal segments and cerebral cortex at 100 mg/kg, po by immunohistochemistry analysis; assay type: functional, organism-based; set-up: dose 100 mg/kg; method in brief: as §3
Mus musculus [16] = assay: Antinociceptive activity in Swiss mouse assessed as inhibition of glutamate-induced increase of c-Fos expression in L3-L6 spinal segments at 100 mg/kg, po by immunohistochemistry analysis; assay type: functional, organism-based; set-up: dose 100 mg/kg
Method in brief: (§4)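 Swiss mice dosed 100 mg/kg po 30 min before ipl glutamate (10 μmol per paw). Spinal cord and brain excised 60 min later and formalin-fixed. Sections immunostained with rabbit anti-c-Fos (1:1000) overnight at room temperature, then biotinylated secondary, ABC and nickel-enhanced DAB. Positive area per field quantified. Four animals per group.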

Mus musculus [17] = assay: Antinociceptive activity in Swiss mouse assessed as inhibition of capsaicin-induced spontaneous nociception at 600 ug/site, administered as intrathecally; assay type: functional; method in brief: as §2
Mus musculus [18] = assay: Antinociceptive activity in Swiss mouse assessed as inhibition of glutamate-induced spontaneous nociception at 200 ug/site, administered as intraplantarly; assay type: functional
Method in brief: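 Compound co-injected intraplantarly (200 μg/paw) with glutamate (10 μmol/paw, 20 μL) into the right hindpaw of Swiss mice. Licking of the injected paw timed over 15 min. Saline controls. n = 8 per group.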

Mus musculus [19] = assay: Antinociceptive activity in Swiss mouse assessed as inhibition of glutamate-induced spontaneous nociception at 300 ug/site, administered as intrathecally; assay type: functional, organism-based
Method in brief: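 Given intrathecally at 300 μg/site in 5 μL, 10 min before ipl glutamate (10 μmol per paw, in 20 μL) in Swiss mice. Paw-licking time recorded over 15 min. Saline controls. Eight animals per group.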

Mus musculus [20] = assay: Antinociceptive activity in Swiss mouse assessed as inhibition of glutamate-induced increase of c-Fos expression in brain cortex at 100 mg/kg, po by immunohistochemistry analysis; assay type: functional, organism-based; set-up: dose 100 mg/kg; method in brief: as §4

Oc1ccc(/C=C/c2cc(O)cc(O)c2)cc1 [RESVERATROL]
inhibition in vivo at 100 mg/kg (Mus musculus [1]): 36% | inhibition (Mus musculus [2]): inactive | inhibition (INH) (Mus musculus [3]): 87% | inhibition (INH) (Mus musculus [4]): 44% | inhibition (Mus musculus [5]): inactive | inhibition (INH) (Mus musculus [6]): 33% | inhibition (INH) (Mus musculus [7]): 74% | inhibition in vivo at 100 mg/kg (Mus musculus [8]): 39% | inhibition (Mus musculus [9]): inactive | inhibition (Mus musculus [10]): inactive | inhibition in vivo at 50 mg/kg (Mus musculus [11]): 29% | inhibition (Mus musculus [12]): inactive | inhibition (Mus musculus [13]): Active | inhibition (Mus musculus [14]): Active | inhibition (Mus musculus [15]): Active | inhibition (Mus musculus [16]): inactive | inhibition (INH) (Mus musculus [17]): 36% | inhibition (INH) (Mus musculus [18]): 33% | inhibition (Mus musculus [19]): inactive | inhibition (Mus musculus [20]): inactive
